# Test results taken from ChEMBL document CHEMBL1146340, “Synthesis of the 5-phosphono-pent-2-en-1-yl nucleosides: a new class of antiviral acyclic nucleoside phosphonates” (Bioorg Med Chem, 2007).
# Columns and labels:
# [1] = Specificity index, Ratio of CC50 for MCR5 cells to EC50 for HSV1; type: functional
# Method in brief: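 Ratio of CC50 to EC50, both measured in MRC-5 human lung fibroblasts. […] CC50: neutral red uptake after 7 days, 5-fold dilutions from 100 μM to 0.03 μM, OD 540 nm; mean of 3 experiments.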
# [2] = Cytotoxicity against human MRC5 cells by neutral red uptake assay; type: cell-based
# Method in brief: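 MRC-5 human lung fibroblasts seeded at 2.5 x 10^4 cells/well and incubated 24 h. Medium then replaced with MEM plus 2% FBS. Drug diluted serially 5-fold from 100 μM to 0.03 μM and exposed for 7 days. Cells stained with neutral red for 1 h, dye solubilized in 1% acetic acid/50% ethanol, OD read at 540 nm. CC50 (50% viability reduction) calculated; mean ± SD of 3 experiments.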
SMILES,Selectivity index [1],CC50 [2]
CCCCCCCCCCCCCCCCOCCCOP(=O)(O)CC/C=C\Cn1cnc2c(=O)nc(N)[nH]c21,2.1,12.2 µM
Nc1ncnc2c1ncn2C/C=C\CCP(=O)(O)O,,> 100 µM
Cc1cn(C/C=C\CCP(=O)(O)O)c(=O)[nH]c1=O,,> 100 µM
CCCCCCCCCCCCCCCCOCCCOP(=O)(O)CC/C=C\Cn1cnc2c(N)ncnc21,0.96,17.3 µM
Nc1ccn(C/C=C\CCP(=O)(O)O)c(=O)n1,,> 100 µM
CCCCCCCCCCCCCCCCOCCCOP(=O)(O)CC/C=C\Cn1ccc(=O)[nH]c1=O,,51 µM
Nc1nc(=O)c2ncn(C/C=C\CCP(=O)(O)O)c2[nH]1,,> 100 µM
CCCCCCCCCCCCCCCCOCCCOP(=O)(O)CC/C=C\Cn1ccc(N)nc1=O,2.38,11.2 µM
CCCCCCCCCCCCCCCCOCCCOP(=O)(O)CC/C=C\Cn1cc(C)c(=O)[nH]c1=O,8.22,7.4 µM
O=c1nc(O)ccn1C/C=C\CCP(=O)(O)O,,> 100 µM
